Tests used:
[1] = biological target: Histone deacetylase 2 (Homo sapiens, UniProt Q92769)
[2] = biological target: Histone deacetylase 3/Nuclear receptor corepressor 2 (HDAC3/NCoR2) (Homo sapiens, UniProt O15379); assay: Inhibition of full length human C-terminal His-tagged HDAC3/human N-terminal GST-agged NCOR2 using fluorogenic acetylated peptide as substrate incubated for 30 mins by fluorescence plate reader assay; assay type: protein-complex assay
[3] = biological target: Histone deacetylase 1 (Homo sapiens, UniProt Q13547); assay: Inhibition of full length human C-terminal His-tagged/C-terminal Flag-tagged HDAC1 using fluorogenic acetylated peptide as substrate incubated for 30 mins by fluorescence plate reader assay
[4] = biological target: DNA (cytosine-5)-methyltransferase 1 (Homo sapiens, UniProt P26358); assay: Inhibition of human DNMT1 enzyme using polydeoxy-inosine polydeoxy-cytosine DNA as substrate incubated for 15 mins in presence of SAM by TR-FRET assay
[5] = biological target: T1, Histone-lysine N-methyltransferase EHMT2 (Homo sapiens, UniProt Q96KQ7); assay: Inhibition of human G9a enzyme using histone monomethyl-H3K9 peptide as substrate incubated for 1 hr in presence of SAM by TR-FRET assay
T1 sequence (Q96KQ7 whole entry): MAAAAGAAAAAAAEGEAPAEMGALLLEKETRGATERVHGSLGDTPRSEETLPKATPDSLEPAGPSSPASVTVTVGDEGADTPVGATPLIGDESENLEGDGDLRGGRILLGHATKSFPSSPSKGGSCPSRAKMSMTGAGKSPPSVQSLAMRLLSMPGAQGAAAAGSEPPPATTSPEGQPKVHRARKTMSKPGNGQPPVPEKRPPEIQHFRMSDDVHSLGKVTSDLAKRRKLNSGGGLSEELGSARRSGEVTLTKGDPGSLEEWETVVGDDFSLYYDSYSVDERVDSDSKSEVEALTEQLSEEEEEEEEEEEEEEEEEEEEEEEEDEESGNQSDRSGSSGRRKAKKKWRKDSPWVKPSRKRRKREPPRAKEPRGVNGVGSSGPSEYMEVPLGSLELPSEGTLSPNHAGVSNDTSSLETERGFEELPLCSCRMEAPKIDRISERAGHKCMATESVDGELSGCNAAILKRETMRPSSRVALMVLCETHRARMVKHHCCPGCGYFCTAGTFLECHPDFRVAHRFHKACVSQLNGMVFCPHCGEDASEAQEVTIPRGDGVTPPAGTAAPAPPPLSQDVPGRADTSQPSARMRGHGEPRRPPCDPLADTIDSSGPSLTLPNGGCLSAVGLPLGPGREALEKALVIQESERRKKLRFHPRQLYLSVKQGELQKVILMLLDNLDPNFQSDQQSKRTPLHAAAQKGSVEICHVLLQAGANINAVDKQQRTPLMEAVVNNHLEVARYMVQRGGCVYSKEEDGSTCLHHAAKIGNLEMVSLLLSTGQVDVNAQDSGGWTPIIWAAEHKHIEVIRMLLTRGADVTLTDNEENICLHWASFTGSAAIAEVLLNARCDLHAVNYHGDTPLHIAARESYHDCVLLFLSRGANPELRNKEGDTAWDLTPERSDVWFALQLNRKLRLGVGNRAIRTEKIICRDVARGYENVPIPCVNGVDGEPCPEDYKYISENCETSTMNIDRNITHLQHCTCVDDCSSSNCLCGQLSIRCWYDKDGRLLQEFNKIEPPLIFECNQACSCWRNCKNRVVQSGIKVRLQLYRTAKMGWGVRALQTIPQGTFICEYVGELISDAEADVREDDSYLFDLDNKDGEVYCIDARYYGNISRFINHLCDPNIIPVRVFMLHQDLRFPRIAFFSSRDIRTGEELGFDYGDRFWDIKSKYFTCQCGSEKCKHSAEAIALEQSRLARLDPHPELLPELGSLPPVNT

[6] = system: MM1.S; assay: Antiproliferative activity against human MM1.S cells assessed as inhibition of cell proliferation measured up to 72 hrs by CellTiter96 Aqueous one reagent based assay; assay type: functional
[7] = system: THLE-2; assay: Cytotoxicity against human THLE-2 cells assessed as decrease in cell viability measured after 72 hrs by Vialight-plus cell proliferation assay; assay type: cell-based; conditions: thle-2, 72 h
Procedure, shortened: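 Human THLE-2 cells exposed to compound for 72 h. Cytotoxicity reported as LC50 and pLC50, averaged from at least two independent experiments on different days.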

[8] = biological target: T2, Protein deacetylase HDAC6 (Homo sapiens, UniProt Q9UBN7); assay: Inhibition of full length human N-terminal GST-tagged HDAC6 using fluorogenic acetylated peptide as substrate incubated for 30 mins by fluorescence plate reader assay
T2 sequence (Q9UBN7 whole entry): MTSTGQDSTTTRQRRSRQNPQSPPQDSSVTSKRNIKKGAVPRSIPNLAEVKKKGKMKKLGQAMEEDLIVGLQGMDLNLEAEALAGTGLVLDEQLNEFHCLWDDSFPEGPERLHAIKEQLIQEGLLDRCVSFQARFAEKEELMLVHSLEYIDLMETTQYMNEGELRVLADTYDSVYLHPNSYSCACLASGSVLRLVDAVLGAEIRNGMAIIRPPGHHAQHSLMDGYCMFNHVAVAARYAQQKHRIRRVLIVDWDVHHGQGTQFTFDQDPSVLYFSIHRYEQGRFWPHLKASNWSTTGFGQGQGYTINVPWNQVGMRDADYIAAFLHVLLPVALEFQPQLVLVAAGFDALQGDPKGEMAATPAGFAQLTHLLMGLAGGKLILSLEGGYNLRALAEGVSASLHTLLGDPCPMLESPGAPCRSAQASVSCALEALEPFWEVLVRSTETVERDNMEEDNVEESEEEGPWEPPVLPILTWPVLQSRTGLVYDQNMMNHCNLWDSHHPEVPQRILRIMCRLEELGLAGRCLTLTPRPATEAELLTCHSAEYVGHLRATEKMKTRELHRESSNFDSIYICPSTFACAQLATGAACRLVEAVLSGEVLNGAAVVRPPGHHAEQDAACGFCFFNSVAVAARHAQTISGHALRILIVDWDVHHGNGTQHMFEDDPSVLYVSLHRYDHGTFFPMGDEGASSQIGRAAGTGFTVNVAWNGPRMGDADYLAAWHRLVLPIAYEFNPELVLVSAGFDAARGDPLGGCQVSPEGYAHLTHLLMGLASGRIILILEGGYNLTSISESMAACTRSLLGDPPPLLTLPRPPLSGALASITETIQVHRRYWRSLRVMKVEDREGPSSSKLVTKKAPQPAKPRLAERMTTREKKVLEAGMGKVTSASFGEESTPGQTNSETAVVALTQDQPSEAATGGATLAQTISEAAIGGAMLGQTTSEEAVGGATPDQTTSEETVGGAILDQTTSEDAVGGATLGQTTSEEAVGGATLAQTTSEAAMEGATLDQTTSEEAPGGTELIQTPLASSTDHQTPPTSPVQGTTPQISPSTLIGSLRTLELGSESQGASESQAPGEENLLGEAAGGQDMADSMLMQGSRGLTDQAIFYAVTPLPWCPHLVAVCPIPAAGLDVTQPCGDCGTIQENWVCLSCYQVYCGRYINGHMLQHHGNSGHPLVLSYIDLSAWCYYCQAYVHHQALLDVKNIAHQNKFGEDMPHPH

[9] = Permeability of the compound in PBS/EtOH buffer (70:30) incubated for 18 hrs by UV plate reader based PAMPA assay; assay type: ADME; conditions: read-out: permeability
[10] = time hrs <=72, read-out: pGI50 (converted)

Sequence of DNA (cytosine-5)-methyltransferase 1 (P26358 whole entry): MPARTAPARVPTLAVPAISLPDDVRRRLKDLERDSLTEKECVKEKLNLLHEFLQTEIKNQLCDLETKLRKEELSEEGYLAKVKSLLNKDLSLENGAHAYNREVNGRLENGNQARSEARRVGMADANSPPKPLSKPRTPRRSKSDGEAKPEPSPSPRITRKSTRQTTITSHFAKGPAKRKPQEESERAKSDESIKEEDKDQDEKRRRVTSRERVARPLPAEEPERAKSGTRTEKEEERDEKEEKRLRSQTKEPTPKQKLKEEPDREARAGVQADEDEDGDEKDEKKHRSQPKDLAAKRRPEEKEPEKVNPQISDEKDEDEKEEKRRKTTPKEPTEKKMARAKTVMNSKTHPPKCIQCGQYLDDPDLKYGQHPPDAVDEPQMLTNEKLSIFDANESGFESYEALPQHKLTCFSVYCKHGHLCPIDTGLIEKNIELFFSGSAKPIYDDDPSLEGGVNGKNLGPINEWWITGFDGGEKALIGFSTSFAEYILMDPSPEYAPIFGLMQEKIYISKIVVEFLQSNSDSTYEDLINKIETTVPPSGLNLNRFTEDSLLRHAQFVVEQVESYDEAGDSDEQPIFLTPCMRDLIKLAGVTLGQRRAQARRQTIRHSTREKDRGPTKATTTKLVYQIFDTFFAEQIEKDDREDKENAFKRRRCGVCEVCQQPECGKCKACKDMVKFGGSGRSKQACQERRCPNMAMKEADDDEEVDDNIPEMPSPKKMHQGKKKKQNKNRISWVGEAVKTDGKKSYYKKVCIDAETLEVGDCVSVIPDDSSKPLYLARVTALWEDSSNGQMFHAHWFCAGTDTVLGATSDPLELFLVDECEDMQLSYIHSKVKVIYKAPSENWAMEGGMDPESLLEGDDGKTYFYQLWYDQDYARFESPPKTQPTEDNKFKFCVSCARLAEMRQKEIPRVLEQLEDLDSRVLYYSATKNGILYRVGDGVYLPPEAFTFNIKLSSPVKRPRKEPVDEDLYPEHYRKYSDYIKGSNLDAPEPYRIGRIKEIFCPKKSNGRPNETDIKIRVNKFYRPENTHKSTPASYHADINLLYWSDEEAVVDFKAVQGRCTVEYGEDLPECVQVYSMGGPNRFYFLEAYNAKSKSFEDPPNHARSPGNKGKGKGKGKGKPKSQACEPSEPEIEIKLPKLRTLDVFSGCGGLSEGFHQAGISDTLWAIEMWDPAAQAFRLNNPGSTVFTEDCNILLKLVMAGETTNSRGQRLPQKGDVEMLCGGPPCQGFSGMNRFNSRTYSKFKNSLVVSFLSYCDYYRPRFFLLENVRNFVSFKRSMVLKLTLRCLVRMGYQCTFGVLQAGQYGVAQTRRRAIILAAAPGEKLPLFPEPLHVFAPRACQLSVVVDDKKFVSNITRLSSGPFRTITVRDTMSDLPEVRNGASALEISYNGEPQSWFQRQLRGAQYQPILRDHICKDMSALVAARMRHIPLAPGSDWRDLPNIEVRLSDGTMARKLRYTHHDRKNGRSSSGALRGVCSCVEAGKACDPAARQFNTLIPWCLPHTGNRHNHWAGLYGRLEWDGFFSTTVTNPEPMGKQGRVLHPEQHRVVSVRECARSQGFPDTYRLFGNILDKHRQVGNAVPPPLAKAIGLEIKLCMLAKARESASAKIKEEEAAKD
Sequence of Histone deacetylase 1 (Q13547 whole entry): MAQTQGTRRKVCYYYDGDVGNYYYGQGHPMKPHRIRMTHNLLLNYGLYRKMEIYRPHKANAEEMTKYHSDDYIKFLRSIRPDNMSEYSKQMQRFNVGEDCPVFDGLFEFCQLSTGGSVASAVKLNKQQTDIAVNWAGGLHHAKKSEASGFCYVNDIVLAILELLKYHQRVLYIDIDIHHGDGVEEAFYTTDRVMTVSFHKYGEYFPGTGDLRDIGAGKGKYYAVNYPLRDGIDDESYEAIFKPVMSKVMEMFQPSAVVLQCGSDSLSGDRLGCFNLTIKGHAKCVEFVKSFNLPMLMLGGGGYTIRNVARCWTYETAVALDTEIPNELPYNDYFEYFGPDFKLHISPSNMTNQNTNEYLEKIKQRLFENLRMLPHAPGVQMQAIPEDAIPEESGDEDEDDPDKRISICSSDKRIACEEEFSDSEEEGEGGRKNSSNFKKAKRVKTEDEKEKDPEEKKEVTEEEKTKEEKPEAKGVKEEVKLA
Sequence of Histone deacetylase 3/Nuclear receptor corepressor 2 (HDAC3/NCoR2) (O15379 whole entry): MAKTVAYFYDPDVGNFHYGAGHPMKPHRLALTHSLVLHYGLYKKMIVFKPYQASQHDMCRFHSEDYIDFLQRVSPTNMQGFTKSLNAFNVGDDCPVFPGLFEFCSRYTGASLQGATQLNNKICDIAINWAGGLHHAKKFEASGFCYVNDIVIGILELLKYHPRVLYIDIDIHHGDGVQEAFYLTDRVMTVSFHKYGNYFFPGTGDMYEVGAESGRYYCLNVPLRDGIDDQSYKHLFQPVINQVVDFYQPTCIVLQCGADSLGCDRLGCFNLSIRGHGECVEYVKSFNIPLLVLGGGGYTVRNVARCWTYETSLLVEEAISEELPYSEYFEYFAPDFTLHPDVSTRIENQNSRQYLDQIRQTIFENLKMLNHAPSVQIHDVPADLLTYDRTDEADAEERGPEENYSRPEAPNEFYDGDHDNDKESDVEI
Sequence of Histone deacetylase 3/Nuclear receptor corepressor 2 (HDAC3/NCoR2) (Q9Y618 whole entry, further chain): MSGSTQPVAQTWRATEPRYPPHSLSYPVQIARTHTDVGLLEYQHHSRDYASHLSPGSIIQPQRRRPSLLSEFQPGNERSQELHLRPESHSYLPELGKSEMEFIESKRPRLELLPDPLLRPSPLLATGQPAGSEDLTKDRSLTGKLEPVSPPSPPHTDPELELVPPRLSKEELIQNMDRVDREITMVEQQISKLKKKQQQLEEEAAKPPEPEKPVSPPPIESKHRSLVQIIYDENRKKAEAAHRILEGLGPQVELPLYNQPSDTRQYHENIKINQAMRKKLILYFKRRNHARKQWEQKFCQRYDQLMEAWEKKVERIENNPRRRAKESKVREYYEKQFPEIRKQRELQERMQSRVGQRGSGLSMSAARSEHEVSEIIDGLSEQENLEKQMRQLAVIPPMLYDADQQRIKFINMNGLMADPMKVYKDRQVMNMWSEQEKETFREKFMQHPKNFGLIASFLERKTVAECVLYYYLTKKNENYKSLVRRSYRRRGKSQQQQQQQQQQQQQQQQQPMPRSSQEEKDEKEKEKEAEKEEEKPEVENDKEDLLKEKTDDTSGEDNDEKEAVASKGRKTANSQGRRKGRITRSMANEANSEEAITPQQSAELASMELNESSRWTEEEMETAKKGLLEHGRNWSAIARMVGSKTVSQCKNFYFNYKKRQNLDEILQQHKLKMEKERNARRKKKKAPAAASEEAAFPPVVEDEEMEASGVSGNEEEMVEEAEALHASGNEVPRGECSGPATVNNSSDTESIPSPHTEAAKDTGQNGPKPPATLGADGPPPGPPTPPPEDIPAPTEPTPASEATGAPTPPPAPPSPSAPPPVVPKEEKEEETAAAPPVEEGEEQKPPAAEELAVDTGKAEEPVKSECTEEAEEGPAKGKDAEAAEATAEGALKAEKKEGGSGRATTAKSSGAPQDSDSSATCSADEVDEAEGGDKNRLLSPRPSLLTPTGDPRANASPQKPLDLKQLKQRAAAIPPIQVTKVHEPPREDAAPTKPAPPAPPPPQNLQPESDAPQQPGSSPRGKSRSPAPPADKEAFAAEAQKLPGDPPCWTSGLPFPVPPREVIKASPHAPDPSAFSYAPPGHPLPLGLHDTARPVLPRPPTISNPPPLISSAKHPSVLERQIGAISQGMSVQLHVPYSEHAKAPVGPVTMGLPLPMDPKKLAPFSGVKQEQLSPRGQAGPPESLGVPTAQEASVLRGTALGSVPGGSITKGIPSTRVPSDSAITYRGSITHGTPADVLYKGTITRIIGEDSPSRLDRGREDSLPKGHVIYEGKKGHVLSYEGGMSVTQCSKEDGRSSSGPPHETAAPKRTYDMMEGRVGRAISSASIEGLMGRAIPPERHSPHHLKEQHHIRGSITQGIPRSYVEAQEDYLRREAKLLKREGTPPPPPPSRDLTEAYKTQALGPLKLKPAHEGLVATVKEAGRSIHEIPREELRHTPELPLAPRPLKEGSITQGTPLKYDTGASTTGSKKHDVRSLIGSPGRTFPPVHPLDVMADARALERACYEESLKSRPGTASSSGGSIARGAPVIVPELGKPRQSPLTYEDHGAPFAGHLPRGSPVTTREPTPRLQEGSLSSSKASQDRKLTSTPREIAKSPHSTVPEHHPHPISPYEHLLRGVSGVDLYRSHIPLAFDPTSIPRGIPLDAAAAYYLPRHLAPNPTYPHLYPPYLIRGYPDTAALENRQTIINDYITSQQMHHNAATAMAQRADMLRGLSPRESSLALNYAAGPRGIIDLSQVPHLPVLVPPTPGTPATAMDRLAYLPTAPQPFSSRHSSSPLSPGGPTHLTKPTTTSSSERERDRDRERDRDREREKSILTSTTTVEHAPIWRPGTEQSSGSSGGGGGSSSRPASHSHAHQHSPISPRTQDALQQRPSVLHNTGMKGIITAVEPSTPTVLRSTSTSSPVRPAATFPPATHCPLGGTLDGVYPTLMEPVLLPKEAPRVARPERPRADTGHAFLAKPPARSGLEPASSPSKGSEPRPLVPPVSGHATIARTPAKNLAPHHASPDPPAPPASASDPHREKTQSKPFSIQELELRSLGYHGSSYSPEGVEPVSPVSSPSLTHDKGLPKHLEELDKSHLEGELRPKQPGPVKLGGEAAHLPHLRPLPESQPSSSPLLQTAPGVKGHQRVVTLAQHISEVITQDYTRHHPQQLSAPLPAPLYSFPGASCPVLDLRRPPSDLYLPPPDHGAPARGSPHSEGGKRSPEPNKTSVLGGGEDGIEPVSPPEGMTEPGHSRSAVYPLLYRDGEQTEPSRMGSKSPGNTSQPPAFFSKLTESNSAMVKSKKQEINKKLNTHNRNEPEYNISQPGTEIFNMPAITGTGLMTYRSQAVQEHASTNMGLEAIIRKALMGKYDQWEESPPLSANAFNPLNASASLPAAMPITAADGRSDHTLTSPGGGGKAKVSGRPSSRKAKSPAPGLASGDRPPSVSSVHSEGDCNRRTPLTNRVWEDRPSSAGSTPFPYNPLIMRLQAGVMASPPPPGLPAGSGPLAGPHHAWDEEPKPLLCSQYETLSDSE

Compound | IC50 [1] [µM] | IC50 [2] [µM] | IC50 [3] [µM] | IC50 [4] [µM] | IC50 [5] [µM] | GI50 ([6]; time hrs <=72, read-out: GI50) [µM] | GI50 [6, 10] [µM] | LC50 [7] [µM] | pLC50 [7] | IC50 [8] [µM] | Papp at 18 h [9] [nm/s]
COc1cc2c(NCC3CCC(C(=O)NO)CC3)cc(-c3ccc(C)o3)nc2cc1OCCCN1CCCC1 (centres undefined) | 0.159 | 0.109 | 0.022 | 0.531 | 0.055 | > 10 | > 10 | 26.1 | 4.58 | 0.034 | 
COc1cc2nc(-c3ccc(C)o3)cc(NCC3CCN(Cc4ccc(C(=O)NO)cc4)CC3)c2cc1OC |  |  | 0.33 | 0.267 | > 10 | 0.217 | 0.219 | 0.204 | 6.69 | 0.084 | 5.56
COc1cc2nc(C3CCCCC3)cc(NCC3CCN(c4ncc(C(=O)NO)cn4)CC3)c2cc1OC |  |  | 0.002 | > 10 | > 10 | 0.195 | 0.195 | 2.298 | 5.64 | 0.111 | 2.1
COc1cc2nc(-c3ccc(C)o3)cc(NCC3CCN(C4CC(C(=O)NO)C4)CC3)c2cc1OC (centres undefined) |  |  | 0.453 | 0.54 | > 10 | 1.99 | 2 | 10.41 | 4.98 | 3.18 | 0.68
COc1cc2c(NC3CCN(C)CC3)cc(-c3ccc(C)o3)nc2cc1OCCCN1CCCC1 | > 10 | > 10 | > 10 |  |  | 1.04 | 1.07 | 1.78 | 5.75 | > 10 | 
COc1cc2c(NC3CCN(c4ncc(C(=O)NO)cn4)CC3)cc(C)nc2cc1OCCCN1CCCC1 |  |  | 0.017 | 2.04 | 0.034 | > 10 | > 10 | 33.25 | 4.48 | 0.118 | 0.75
COc1cc2nc(-c3ccc(C)o3)nc(NCC3CCN(c4ncc(C(=O)NO)cn4)CC3)c2cc1OC | 0.038 | 0.021 | 0.007 | > 10 | > 10 |  |  |  |  | 0.506 | 
COc1cc2c(NCc3ccc(-c4ccc(C(=O)NO)cc4)cc3)cc(-c3ccc(C)o3)nc2cc1OCCCN1CCCC1 |  |  | 0.045 | 2.57 | 2.24 | 1.81 | 1.82 | 13.5 | 4.87 | 0.127 | 1.1
COc1cc2nc(-c3ccc(C)o3)cc(NCC3CCN(Cc4ccc(C(=O)NO)s4)CC3)c2cc1OC |  |  | 0.303 | 0.323 | > 10 | 1.94 | 1.95 | 2.227 | 5.65 | 0.066 | 4.01
COc1cc2c(NC3CCN(c4ccc(C(=O)NO)cc4)CC3)cc(-c3ccc(C)o3)nc2cc1OCCCN1CCCC1 |  |  | 0.415 | 0.691 | 0.025 | > 10 | > 10 | 6.656 | 5.18 | 0.133 | 0.14
COc1cc2c(NCC3CCN(c4ncc(C(=O)NO)cn4)CC3)cc(-c3ccc(C)o3)nc2cc1OCC1CCNCC1 |  |  | 0.006 | 1.14 | 2.07 | > 10 | > 10 | 19.7 | 4.71 | 0.351 | 0.25
COc1cc2c(NCC3CCN(C)CC3)cc(-c3ccc(C)o3)nc2cc1OCCCN1CCCC1 | > 10 | > 10 | > 10 |  |  | 3.84 | 3.8 | 1.3 | 5.89 | > 10 | 

From ChEMBL document CHEMBL4834403, “Design and Synthesis of Novel Epigenetic Inhibitors Targeting Histone Deacetylases, DNA Methyltransferase 1, and Lysine Methyltransferase G9a with In Vivo Efficacy in Multiple Myeloma” (J Med Chem, 2021)
